Assay results from ChEMBL document CHEMBL1155448, “(3-Phenylsulfonylcycloalkano[e and d]pyrazolo[1,5-a]pyrimidin-2-yl)amines: potent and selective antagonists of the serotonin 5-HT6 receptor” (J Med Chem, 2010).

Assays:
hERG (KCNH2) [1] = target: T1, hERG (KCNH2) (Homo sapiens, UniProt Q12809); test: Inhibition of human ERG expressed in […] cells at 10 uM after 3 to 8 mins by voltage clamp assay; assay type: cell-based; conditions: HEK297 cells that express human ERG
In short: (§1)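 Automated whole-cell voltage clamp at 25 °C on HEK cells stably expressing human hERG; K-based intracellular (pH 7.2), Na-based extracellular (pH 7.4) solutions. 2 s pulses to +20 mV, 15 s interpulse; compound until steady current (3-8 min), washout, 10 μM cisapride control. Percent of vehicle tail current; triplicate, mean ± SEM at highest concentration.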

[2] = target: 5-hydroxytryptamine receptor 2B (Homo sapiens, UniProt P41595); test: Antagonist activity at human 5HT2B receptor expressed in HEK293 cells assessed as inhibition of alpha-Me-serotonin-induced intracellular calcium mobilization by spectrophotometry; assay type: functional, cell-based
In short: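 Tetracycline-induced T-Rex 5-HT2B HEK cells, Fura-2AM loaded (4 μM, 30 min, room temp, dark), suspended at (3-4) × 10⁶ cells/mL, diluted into HEPES-buffered saline with 1.8 mM CaCl₂ in stirred cuvette. Compound added after 20-30 s baseline, then serotonin challenge; Fura-2 ratio 340/380 nm excitation, 510 nm emission. Ki from concentration-dependent inhibition; geometric mean of three to four experiments, duplicate curves.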

[3] = target: T2, 5-hydroxytryptamine receptor 6 (Homo sapiens, UniProt P50406); test: Antagonist activity at human 5HT6 receptor expressed in HEK293 cells assessed as inhibition of serotonin-induced cAMP release; assay type: functional, cell-based
In short: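 Tetracycline-induced T-Rex 5-HT6 HEK cells in HBSS with 1 mM MgCl₂, 1 mM CaCl₂, 5 mM HEPES pH 7.4, 100 μM IBMX; compounds 15 min (0.1% DMSO final), then serotonin 10 nM final for 30 min at room temp. cAMP by LANCE TR-FRET. Ki from concentration-dependent inhibition; geometric mean of three to four independent experiments, each curve in duplicate.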

[4] = target: T2, 5-hydroxytryptamine receptor 6; test: Antagonist activity at 5HT6 receptor; assay type: functional
In short: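 Human 5-HT6R expressed in HEK293 cells (T-Rex, tetracycline-induced a day before). Compounds preincubated 15 min in HBSS with 1 mM MgCl2, 1 mM CaCl2, 5 mM HEPES pH 7.4, 100 μM IBMX, 0.1% DMSO final. Serotonin then added to 10 nM final, 30 min at room temperature. cAMP measured by LANCE TR-FRET. Ki from concentration-dependent inhibition, geometric mean of 3-4 experiments, duplicate curves.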

hERG (KCNH2) [5] = target: T1, hERG (KCNH2); test: Inhibition of human ERG expressed in […] cells at 3 uM after 3 to 8 mins by voltage clamp assay; assay type: cell-based; conditions: HEK297 cells that express human ERG; in short: as §1
hERG (KCNH2) [6] = target: T1, hERG (KCNH2); test: Inhibition of human ERG expressed in […] cells at 90 uM after 3 to 8 mins by voltage clamp assay; assay type: cell-based; conditions: […] cells that express human ERG; in short: as §1
[7] = target: T2, 5-hydroxytryptamine receptor 6; test: Displacement of [3H]lysergic acid diethylamide from human recombinant 5HT6 receptor expressed in human HeLa cells; assay type: cell-based
In short: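 Ki from concentration-dependent displacement of [3H]lysergic acid diethylamide in a contracted radioligand binding assay; each curve measured in duplicate.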

T2 sequence (P50406 whole entry): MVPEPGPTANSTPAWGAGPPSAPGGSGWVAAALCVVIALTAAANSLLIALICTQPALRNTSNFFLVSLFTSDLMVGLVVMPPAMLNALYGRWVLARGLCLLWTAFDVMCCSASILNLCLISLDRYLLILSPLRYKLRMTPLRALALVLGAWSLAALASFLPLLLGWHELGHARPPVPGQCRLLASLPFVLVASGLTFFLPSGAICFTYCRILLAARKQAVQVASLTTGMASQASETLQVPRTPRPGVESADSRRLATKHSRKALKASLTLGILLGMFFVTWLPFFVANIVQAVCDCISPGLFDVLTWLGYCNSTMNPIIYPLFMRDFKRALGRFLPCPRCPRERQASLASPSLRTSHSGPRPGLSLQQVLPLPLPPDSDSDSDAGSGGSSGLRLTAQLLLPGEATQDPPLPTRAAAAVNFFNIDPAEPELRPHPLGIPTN
T1 sequence (Q12809 whole entry): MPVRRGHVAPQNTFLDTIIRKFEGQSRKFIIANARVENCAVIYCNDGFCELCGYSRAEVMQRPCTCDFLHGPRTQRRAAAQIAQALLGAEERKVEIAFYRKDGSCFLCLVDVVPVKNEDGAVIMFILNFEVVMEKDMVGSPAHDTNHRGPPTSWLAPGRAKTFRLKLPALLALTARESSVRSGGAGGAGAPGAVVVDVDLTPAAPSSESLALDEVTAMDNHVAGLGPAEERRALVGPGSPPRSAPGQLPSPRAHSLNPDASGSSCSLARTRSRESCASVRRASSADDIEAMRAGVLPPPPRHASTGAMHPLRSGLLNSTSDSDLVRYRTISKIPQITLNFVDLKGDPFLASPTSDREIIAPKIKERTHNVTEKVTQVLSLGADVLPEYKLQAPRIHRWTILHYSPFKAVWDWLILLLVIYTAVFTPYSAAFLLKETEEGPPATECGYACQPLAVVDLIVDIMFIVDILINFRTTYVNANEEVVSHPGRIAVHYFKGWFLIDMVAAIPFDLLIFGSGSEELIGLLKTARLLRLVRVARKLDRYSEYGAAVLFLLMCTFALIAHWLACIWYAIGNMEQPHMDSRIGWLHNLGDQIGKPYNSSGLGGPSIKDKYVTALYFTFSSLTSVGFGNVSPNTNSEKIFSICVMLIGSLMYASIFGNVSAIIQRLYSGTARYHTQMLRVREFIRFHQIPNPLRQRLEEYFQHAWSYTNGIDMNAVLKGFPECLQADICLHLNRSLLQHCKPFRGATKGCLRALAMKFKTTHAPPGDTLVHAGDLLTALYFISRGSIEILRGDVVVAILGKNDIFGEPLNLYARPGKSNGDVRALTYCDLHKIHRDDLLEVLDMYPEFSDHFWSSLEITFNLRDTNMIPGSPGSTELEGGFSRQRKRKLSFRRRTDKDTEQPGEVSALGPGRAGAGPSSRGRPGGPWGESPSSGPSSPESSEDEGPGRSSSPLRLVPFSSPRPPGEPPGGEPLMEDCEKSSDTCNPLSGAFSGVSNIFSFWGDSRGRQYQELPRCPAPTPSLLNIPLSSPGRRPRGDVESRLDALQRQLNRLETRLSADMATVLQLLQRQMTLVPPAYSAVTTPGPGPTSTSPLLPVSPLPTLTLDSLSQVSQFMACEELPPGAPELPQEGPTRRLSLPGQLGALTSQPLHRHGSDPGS
Chain of 5-hydroxytryptamine receptor 2B (P41595 whole entry): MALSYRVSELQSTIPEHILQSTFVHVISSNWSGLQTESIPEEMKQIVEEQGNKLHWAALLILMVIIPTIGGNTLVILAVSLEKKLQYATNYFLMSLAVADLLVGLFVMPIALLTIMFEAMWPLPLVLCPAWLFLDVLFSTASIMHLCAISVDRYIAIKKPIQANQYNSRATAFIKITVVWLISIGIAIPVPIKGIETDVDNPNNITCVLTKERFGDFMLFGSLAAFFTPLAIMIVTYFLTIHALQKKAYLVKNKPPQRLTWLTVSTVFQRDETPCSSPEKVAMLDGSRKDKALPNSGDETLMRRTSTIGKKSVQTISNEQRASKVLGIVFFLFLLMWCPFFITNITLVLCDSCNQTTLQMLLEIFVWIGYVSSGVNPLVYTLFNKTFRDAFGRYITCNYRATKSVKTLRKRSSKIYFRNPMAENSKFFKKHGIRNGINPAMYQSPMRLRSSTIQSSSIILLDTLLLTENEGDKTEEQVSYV

Row | Ki [2] [nM] | Ki [3] [nM] | Structure (SMILES) | other results
1 |  |  | CNc1nn2c3c(c(C)nc2c1S(=O)(=O)c1ccccc1)CCCC3 | inhibition at 10 µM (hERG (KCNH2) [1]): 52.4%
2 | 153 | 0.259 | CNc1nn2c3c(cnc2c1S(=O)(=O)c1ccccc1)CCCC3 | 
3 |  | 1760 | Cc1nc2c(S(=O)(=O)c3ccccc3)c(N3CCNCC3)nn2c2c1CCCC2 | 
4 | 169 | 0.542 | CNc1nn2cc3c(nc2c1S(=O)(=O)c1ccccc1)CCCC3 | 
5 |  |  | CSc1nn2c3c(c(C)nc2c1S(=O)(=O)c1ccccc1)CCCC3 | IC50 [4]: 6 nM
6 |  | 25.5 | Cc1nc2c(S(=O)(=O)c3ccccc3)c(N(C)C)nn2c2c1CCC2 | 
7 |  | 869 | Cc1nc2c(S(=O)(=O)c3ccccc3)c(N3CCNCC3)nn2c2c1CCC2 | 
8 | 188 | 0.413 | CNc1nn2c3c(c(C)nc2c1S(=O)(=O)c1ccccc1)CCC3 | inhibition at 3 µM (hERG (KCNH2) [5]): 4.3%
9 |  | 28.8 | CN(C)c1nn2c3c(cnc2c1S(=O)(=O)c1ccccc1)CCC3 | 
10 |  |  | CNc1nn2c(C)c3c(nc2c1S(=O)(=O)c1ccccc1)CCCC3 | inhibition at 3 µM (hERG (KCNH2) [5]): 12.5%
11 | 464 | 0.375 | CNc1nn2c3c(cnc2c1S(=O)(=O)c1ccccc1)CCC3 | inhibition at 90 µM (hERG (KCNH2) [6]): 29.5%; Ki [7]: 0.088 nM
